# Shown is part of a subset that was picked to be rich in hits.
# INS promoter act – activators of insulin promoter-driven GFP, primary screen, imaging, TRM-6 cells, eGFP reporter, cell count; activation, % at 2 µM; 130,000 tested, 0.81% active; plate-scaled: unstimulated 0, stimulated control 100; AID 1296, 2008;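 active = activation at 2 µM above a set limit, confirmed on inspection of the cell images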;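 also: share of cells whose green reporter signal exceeds an intensity cutoff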
#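 Test system: human fetal islet-derived TRM-6 cells with tamoxifen-inducible insulin promoter–eGFP reporter. Compound dosing: 2 µM final, single concentration. Incubation: tamoxifen pre-incubation 15 h overnight, then compound exposure 48 h at 37 °C. Signal: fixed-cell fluorescence microscopy, eGFP plus Hoechst.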
# A number is an active result; n = inactive; + = active, no number.
SMILES,INS promoter act
Cc1[nH]c2ccccc2c1C(=O)COC(=O)Cn1c(C(F)(F)F)nc2ccccc21,n
COc1cc(CN(C)Cc2ccccc2)cc(OC)c1O,n
COc1ccc2nc(NC(=O)Nc3ccccc3)sc2c1,n
Cc1ccccc1C(=O)Nc1ccnc(-c2ccncc2)n1,n
CCCC(C(=O)NC1CCCCC1)N(Cc1ccco1)C(=O)CNS(=O)(=O)c1ccccc1 (centres undefined),77.4
CN(CC(=O)NC1CCCCCCC1)S(=O)(=O)c1cnc[nH]1,n
C[C@@H](C(=O)NCC1CC1)[C@@H]1C[C@@]1(C)[C@@H](NC(=O)OCc1ccccc1)c1ccccc1,n
COc1ccc(/C=C2\C(=O)NCC(=O)N2Cc2ccccc2)cc1,n
CSCCC(NS(=O)(=O)c1ccc(Br)cc1)C(=O)OCC(=O)NC1CC1 (centres undefined),n
CN(C(=O)COC(=O)CNC(=O)c1ccc(Cl)cc1Cl)c1ccccc1,n
O=C1NN(c2ccc(F)cc2)C(=O)/C1=C\C=C\c1ccco1,n
O=C(C1CCCCC1)N(Cc1ccccc1)c1ccccn1,n
O=C(CSCc1cccc(Cl)c1)Nc1ccccc1-c1ccccc1,n
O=C(O)c1ccc(COc2ccc(Cl)cc2)o1,n
O=S(=O)(NCc1ccco1)c1cccc(S(=O)(=O)N2CCOCC2)c1,n
O=C(NCc1ccccn1)c1ccc(Br)s1,528.6
CC(Oc1ccc(Cl)cc1Cl)c1ccn[nH]1 (centres undefined),305.7
O=C(O)CC(SCc1ccc(C(=O)O)o1)C(=O)O (centres undefined),75.7
COc1ccc(C(=O)/C=C/c2ccc(OC(=O)c3cc(OC)c(OC)c(OC)c3)cc2)cc1,n
Cc1cc(NC(=O)c2cnn3c(C(F)(F)F)cc(-c4ccccc4)nc23)no1,429.4
Cn1nc(C(=O)NCc2cccs2)c2ccccc2c1=O,76.0
Cn1c(=S)ccc2ccccc21,n
O=C1C2CCCN2C(=O)N1CCCCN1CCN(c2ccc(F)cc2)CC1 (centres undefined),n
COc1ccc(N/C=C\C(=O)c2ccc3c(c2)OCO3)cc1,n
CC(=O)Nc1nc(C)nc(C)c1C(C)=O,128.6
SMILES,INS promoter act
CCOc1ccc(NC(=O)Cn2c(=O)oc3ccccc32)cc1,n
CO/N=C(/CS(=O)(=O)c1ccc(C)cc1)c1ccc(OC)cc1,n
Cc1ccc2nc(C)cc(C(=O)OCC(=O)Nc3c(C)n(C)n(-c4ccccc4)c3=O)c2c1,n
CC(=O)NC(C)C(=O)OCC(=O)c1ccc(-c2ccccc2)cc1 (centres undefined),n
CCCc1ccccc1OCCNC(=O)c1cc(=O)n(C)c(=O)n1C,n
CC1=C(C(=O)c2ccccc2)C(c2ccc(OC(F)F)cc2)NC(=S)N1 (centres undefined),n
CC(C)(C)OC(=O)NNC(=O)C12CC3CC(CC(C3)C1)C2,n
Cc1sc(NC(=O)C2CCCO2)c(C#N)c1C (centres undefined),n
O=C1Nc2ccccc2N(O)N1c1cc(-c2ccccc2)[nH]n1,n
Cc1ccc(S(=O)(=O)N2CCCCC2C(=O)O)cc1 (centres undefined),n
Cc1ccc(NC(=O)COC(=O)Cn2cnc3c2c(=O)n(C)c(=O)n3C)c(Cl)c1,n
COc1cc(C2CC(=O)Nc3c2c(=O)nc2c(C)cccn32)cc(OC)c1OC (centres undefined),n
CCn1c(CNC(=O)c2cccs2)nnc1SCC(=O)Nc1ccc(Cl)cc1,650
CCn1ccnc1C(O)c1ccccc1OC (centres undefined),n
Cc1ccc(C(=O)NCc2cccnc2)cc1S(=O)(=O)Nc1ccccc1,n
CCCSc1nnc(Cn2c(=O)sc3ccccc32)n1C,n
CCCCCCNS(=O)(=O)c1ccc(NC(=O)C2CCCO2)cc1 (centres undefined),n
O=C(O)c1ccc(CS(=O)c2cccc(C(F)(F)F)c2)o1 (centres undefined),n
Cc1ccc(NC(=O)COC(=O)C2CSC3(C)CCC(=O)N23)cc1S(=O)(=O)N1CCOCC1 (centres undefined),n
COC(=O)c1cn(C(=O)OC)c2ccccc12,n
N#C/C(=C/c1cccs1)c1nc2ccccc2[nH]1,n
Cc1cccc(N2CCN(C(=O)CCCn3c(=S)[nH]c4cc5c(cc4c3=O)OCO5)CC2)c1C,n
COc1ccc(/C=N\NC(=O)c2cccc(Br)c2)c(OC)c1,n
O=[N+]([O-])c1cccc(-c2nc(NCc3ccccc3)c3ccccc3n2)c1,322.2
C[C@H](CO)NC(=O)[C@H](C)[C@H]1C[C@]1(C)[C@H](NC(=O)OCc1ccccc1)c1ccccc1,n
SMILES,INS promoter act
CC(=O)OC(COc1cccc(C)c1)Cn1cnc2ccccc21 (centres undefined),407
COC(=O)c1sccc1NC(=O)Cc1ccc(Br)cc1,n
O=[N+]([O-])c1ccc(N/N=C/c2sc(N3CCOCC3)nc2-c2ccccc2)c(S(=O)(=O)Nc2ccc(Cl)cc2)c1,488
CCOC(=O)C(NC(=O)c1ccc(OC)cc1)(OCC1(CC)COC1)C(F)(F)F (centres undefined),n
COC(=O)CCC(=O)Nc1cc(S(=O)(=O)Nc2ccc(Cl)cc2)ccc1N1CCOCC1,n
CCCC(=O)Nc1ccc(Cl)c(NC(=O)C(C)(C)C)c1,790
Cc1cc(/C=C2/SC(=S)N(c3ccc([N+](=O)[O-])cc3)C2=O)c(C)n1-c1cccnc1,n
CC(c1ccco1)N(C(=O)c1ccc(C#N)cc1)c1ccccn1 (centres undefined),n
O=C(COC(=O)c1ccc(F)cc1F)NC1CC1,n
O=S(=O)([N-]c1nc2ccccc2nc1-[n+]1ccc(-c2ccncc2)cc1)c1ccccc1,n
OCCNc1c2ccccc2nc2c(F)c(F)c(F)c(F)c12,n
Cc1ncc([N+](=O)[O-])n1Cc1ccc(Br)cc1,n
CCc1cccc2cc3c(N)c(C(=O)Nc4ccc(S(=O)(=O)N5CCCC5)cc4)sc3nc12,203
Cc1cc(C)n2nc(CCc3ccccc3)nc2n1,n
Cc1cccc(-c2nsc(SCC(=O)Nc3nccs3)n2)c1,121
O=C(NCc1ccccn1)c1ccc(Cl)cc1Cl,n
C#CCOC(=O)c1ccc(-n2cncn2)nc1,n
CCCCN(C(=O)Nc1ccc(OCC)cc1)C1CCN(C(C)=O)CC1,n
O=C(CCc1nc2ccccc2c(=O)[nH]1)OCC(=O)c1ccc(C2CCCCC2)cc1,n
O=C(CNC(=O)c1ccccc1)OCc1ccc([N+](=O)[O-])cc1,n
CC(C)CC(C(=O)NC(C)(C)C)N(CC1CCCO1)C(=O)c1snc(C(N)=O)c1N (centres undefined),n
CSc1ccc(CN(C)CC(=O)NC(C)c2ccccc2)cc1 (centres undefined),n
CCOC(=O)N1CCN(C(=O)CSc2ccc(-c3ccc(OC)cc3)nn2)CC1,n
Cn1cc(/C=C2/SC(=O)N(CC(=O)Nc3ccc4c(c3)OCO4)C2=O)c2ccccc21,n
CCn1c(=O)c2ccccc2n2c(SCC(=O)NCc3cccs3)nnc12,136
Cc1ccc2c(c1)c(C)c(C)n2CC(O)CN1CCOCC1 (centres undefined),533
O=C(CSc1nnc(CCCN2C(=O)c3cccc4cccc(c34)C2=O)n1-c1ccccc1)NCCCN1CCOCC1,n
Cc1ccc(C)c(C(=O)Cn2ncc(Cl)c(Cl)c2=O)c1,n
